Assay outcomes from PubChem BioAssay.
Sampled rows, rich in hits. Any-hit rate of the full collection: about 0.55%.
ABCB6 inh 2: ABCB6 transporter inhibitors, primary screen, K562-ABCB6 cells, flow cytometry, MLPCN library. K562-ABCB6 porphyrin accumulation, 1 h; stronger effect = lower value. fluorescence ratio to DMSO, % at 10 µM. hit rate 0.19% among 360,000. AID 602162, 2011;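 active = fluorescence ratio to DMSO below 75%, the collection mean minus 3 SD; inconclusive = too few cells collected in the well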;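 also: signal is porphyrin accumulated inside mitochondria; 100% equals median channel fluorescence of DMSO control wells; lower ratio means ABCB6 inhibition with less porphyrin fluorescence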
p97 ATPase inh: inhibitors of human p97 ATPase, primary screen, biochemical. recombinant p97 ATPase, Kinase-Glo ATP luminescence, 3 h. hit rate 0.42% among 220,000. Transitional endoplasmic reticulum ATPase (Homo sapiens), P55072. inhibition, % at 8 µM; in the data active = inhibition above about 15%;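 also: 0% = DMSO vehicle and 100% = wells lacking enzyme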
Target sequence (P55072 whole entry, looked up): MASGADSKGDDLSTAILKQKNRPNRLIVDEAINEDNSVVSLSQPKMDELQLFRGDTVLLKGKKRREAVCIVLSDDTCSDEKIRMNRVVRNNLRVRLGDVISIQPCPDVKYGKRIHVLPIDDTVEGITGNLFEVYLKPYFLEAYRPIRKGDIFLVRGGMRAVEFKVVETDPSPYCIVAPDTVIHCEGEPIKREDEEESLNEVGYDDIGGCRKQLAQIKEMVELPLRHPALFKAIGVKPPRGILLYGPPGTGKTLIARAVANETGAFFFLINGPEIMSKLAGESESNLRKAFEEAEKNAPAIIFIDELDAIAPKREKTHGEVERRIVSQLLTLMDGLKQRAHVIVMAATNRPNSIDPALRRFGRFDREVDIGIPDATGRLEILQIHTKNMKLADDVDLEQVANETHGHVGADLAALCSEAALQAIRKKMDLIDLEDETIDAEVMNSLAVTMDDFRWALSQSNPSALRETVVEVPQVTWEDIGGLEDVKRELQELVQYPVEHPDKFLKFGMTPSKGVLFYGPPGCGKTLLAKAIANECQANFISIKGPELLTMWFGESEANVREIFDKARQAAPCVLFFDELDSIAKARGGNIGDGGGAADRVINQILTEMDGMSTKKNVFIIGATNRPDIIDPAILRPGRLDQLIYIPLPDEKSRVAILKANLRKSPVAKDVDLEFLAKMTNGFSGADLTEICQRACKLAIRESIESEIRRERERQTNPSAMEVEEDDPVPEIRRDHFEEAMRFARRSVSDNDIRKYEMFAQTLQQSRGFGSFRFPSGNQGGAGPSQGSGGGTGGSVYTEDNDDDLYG
Rad51 HR inh: human RAD51 strand exchange inhibitors, primary screen, biochemical, fluorescence; hRad51 DNA strand exchange, fluorescence dequenching; inhibition, % at 10 µM; hit rate 0.085% among 200,000; AID 1385, 2008;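 active = inhibition above 40% at the single screening dose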;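 also: 0% = DMSO control wells and 100% = blanks with heterologous ssDNA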
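Material: human Rad51–ssDNA filaments; Probe or stimulus: labelled 47-mer dsDNA for strand exchange; Doses: single 10 µM dose; Incubation: 37 °C 15-min filament assembly, 30-min compound preincubation, 15-min exchange; Technique: FRET fluorescence dequenching, excitation 485 nm, emission 520 nm; Measure: Fluorescence-based percent inhibition, control- and blank-normalised; Benchmarks: plate control and blank wells.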
ABCG2 block: ABCG2 efflux pump inhibitors, primary screen, multiplex with ABCB1, IgMXP3 cells, flow cytometry | JC-1 efflux | inhibition, % at 6.6 µM | hit rate 0.1% among 190,000 | AID 1325, 2008;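 active = inhibition above 80%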;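 also: 0% = DMSO and 100% = nicardipine control wells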
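Read-out basis: Efflux inhibition in percent versus controls | Test system: ABCG2 IgMXP3 and barcoded ABCB1 CCRF-Adr cell mix | Quantity: 3 million cells/mL in well | Schedule: 10 min at 25 °C | Control set: Nicardipine as high control, DMSO as low control | Reagent: JC-1 as fluorescent efflux pump substrate | Signal: Flow cytometry of retained JC-1 fluorescence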
ABCB1 block: ABCB1 efflux pump inhibitors, primary screen, cell-based, multiplex, flow cytometry, ABCG2 counter-screen | ATP-dependent translocase ABCB1 (Homo sapiens), P08183 | CCRF-Adr cells, JC-1 efflux | inhibition, % at 6.6 µM | hit rate 0.067% among 190,000 | AID 1326, 2008; in the data active = inhibition above about 40%;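 also: 0% = vehicle and 100% = reference inhibitor; higher value means more JC-1 retained so stronger ABCB1 efflux block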
HSV replic up: enhancers of HSV replication in host cells, fold increase, host cell viability. HSV replication augmentation in cells. maximum fold increase. hit rate 0.005% among 220,000; in the data active = maximum fold increase above about 1.5; inconclusive = no clear call, values can overlap the other calls; tested in PC3 cells
ABCB1 single pt: ABCB1 efflux pump inhibitors, confirmation, cell-based, single point, ABCG2 counter-screen; shares compounds with ABCG2 block; CCRF-Adr cells, JC-1 efflux, flow cytometry; inhibition, % at 6.6 µM; hit rate 7% among 270; AID 1451, 2008;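 active = inhibition of pump activity above 50%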;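 also: 0% = DMSO and 100% = nicardipine full pump inhibition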
ABCG2 confirm: ABCG2 efflux pump inhibitors, confirmation, single point, IgMXP3 cells, ABCB1 counter-screen paired | hit rate 6% among 270 | inhibition, % at 6.6 µM | JC-1 efflux, flow cytometry | shares compounds with ABCG2 block;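 active = inhibition above 50%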;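 also: 0% = DMSO wells and 100% = nicardipine pump inhibitor wells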
IgMXP3 fluor: compound autofluorescence in ABCG2-expressing IgMXP3 cells, confirmation, artefact control for ABC transporter inhibitor project, cell-based, 488/530 nm, flow cytometry | hit rate 30% among 270 | fluorescence at 6.6 µM | AID 1480, 2009 | compound autofluorescence 488/530 nm; stronger effect = higher value | shares compounds with ABCG2 block;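 active = fluorescence in ABCG2-expressing cells above the plate's control-well mean plus 3 SD, cut at about 15 in these data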;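 also: median cell fluorescence with compound minus that of DMSO-treated control cells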
CCRF-Adr fluor: compound autofluorescence in ABCB1-expressing CCRF-Adr cells, confirmation, artefact control for ABC transporter inhibitor project, cell-based, 488/530 nm, flow cytometry. shares compounds with ABCG2 block. compound autofluorescence 488/530 nm; stronger effect = higher value. fluorescence at 6.6 µM. hit rate 30% among 270;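 active = fluorescence beyond the plate control mean plus 3 SD, with a fluorescence-to-maximum score over 2, cut at about 25 in these data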
The depositor's hits bear a star; i = inactive; ? = inconclusive; . = no result given; + = active, no number.

SMILES | ABCB6 inh 2 | p97 ATPase inh | Rad51 HR inh | ABCG2 block | ABCB1 block | HSV replic up | ABCB1 single pt | ABCG2 confirm | IgMXP3 fluor | CCRF-Adr fluor
COc1ccc(NC(=S)N2CCC(c3nc4ccccc4[nH]3)CC2)c(OC)c1 | 66.0* | 5.4 | 6.7 | 1.9 | -0.1 | i | . | . | . | .
COc1cc(/C=C2\SC(c3ccc(C)cc3)=NC2=O)cc(OC)c1O | 116.0 | 7.3 | -130.9 | -0.1 | 0.2 | i | . | . | . | .
C=CCc1cccc2cc(C(=O)Nc3ccccc3C(=O)O)c(=O)oc12 | 101.0 | 22.2* | . | -0.9 | -0.4 | i | . | . | . | .
CC1=NN(c2ccc(C)c(C)c2)C(=O)C1C(c1cccc(O)c1)C1C(=O)N(c2ccc(C)c(C)c2)N=C1C (centres undefined) | 96.0 | 35.4* | -1.2 | -0.1 | 0.0 | ? | . | . | . | .
CCOc1ccc(Nc2nc(N3CCOCC3)nc(N3CCOCC3)n2)cc1 | 94.0 | . | . | . | . | . | . | . | . | .
Cc1ccccc1NNC(=O)C(=O)NNc1ccccc1C | 100.0 | -3.6 | 5.1 | . | . | i | . | . | . | .
COc1ccc2cc3cc(C(=O)Nc4ccccc4N4CCN(C)CC4)oc3nc2c1 | 87.0 | -5.3 | -0.8 | 52.5 | 47.1* | ? | 25.0 | 18.2 | 11.3 | -1.39
Cc1cc(SCC(=O)Nc2ccc(O)cc2)n2ncc(-c3ccccc3)c2n1 | 91.0 | 5.5 | 30.6 | . | . | i | . | . | . | .
O=C(NCc1ccccc1Cl)c1ccc2nc([C@@H]3O[C@H](CO)[C@@H](O)[C@H]3O)[nH]c2c1 | 109.0 | . | . | . | . | . | . | . | . | .
COc1ccc(-c2nc3ccc(Cl)cn3c2Cc2cccc(F)c2)cc1OC | 107.0 | . | . | . | . | . | . | . | . | .
S=C(Nc1ccc(Cl)c(Cl)c1)NC1CCCCC1 | 109.0 | 2.3 | -1.0 | 6.6 | 0.6 | i | . | . | . | .
CCc1nc2c(OCC(=O)C(C)(C)C)cccn2c1N(C=O)CC(=O)N(C)C | 115.0 | . | . | . | . | . | . | . | . | .
COc1cccc(NS(=O)(=O)c2ccc3c(c2)C2C=CCC2C(c2ccc(C(=O)O)cc2)N3)c1 (centres undefined) | 101.0 | 14.7* | -50.5 | -9.3 | -1.2 | i | . | . | . | .
CCN1/C(=C/c2ccc3cc(C)ccc3[n+]2CC)Sc2cc(C)ccc21 | i | -0.9 | -183.8 | + | 10.0 | . | 114.2* | 8.2 | 118* | 187*
O=C(COc1ncnc2cc([N+](=O)[O-])ccc12)NC(=O)NC1CCCCC1 | 97.0 | 0.4 | -8.9 | 4.1 | 1.6 | i | . | . | . | .
CC(=O)c1cccc(NC(=O)C2Cc3c(-c4ccco4)ccnc3O2)c1 (centres undefined) | 93.0 | . | . | . | . | . | . | . | . | .
O=C(c1cc2nc(-c3cccs3)cc(C(F)(F)F)n2n1)N1CCCc2ccccc21 | 93.0 | -4.1 | 8.7 | 100.2* | 20.4 | i | . | . | . | .
CCOC(=O)C1=C(O)/C(=C/c2ccc(OCC(=O)O)c(OC)c2)SC1=Nc1ccc(OCC)cc1 | 99.0 | -5.3 | . | 15.8 | 49.7* | i | -1.1 | 5.2 | -1.79 | -3.44
COCCn1c(SCc2csc(-c3ccccc3)n2)nc2ccccc21 | 98.0 | -11.1 | -10.9 | 80.3 | 3.3 | i | -13.1 | 4.8 | 14.7* | 72.3*
Cc1ccc(N2C(=O)C3C4C=CC(C4)C3C2=O)cc1C (centres undefined) | 88.0 | 5.8 | 4.0 | 2.6 | 1.0 | i | . | . | . | .
O=C(c1ccccc1)c1ccc(O)c(O)c1O | 98.0 | . | . | . | . | . | . | . | . | .
COc1ccc(OC)c(N2C(=O)CC(NNC(=O)c3ccc4c(c3)OCO4)C2=O)c1 (centres undefined) | 101.0 | . | . | . | . | . | . | . | . | .
CCCCNc1c2c3c(cccc3n(C)c1=O)C(=O)c1ccccc1-2 | 329.0 | -4.8 | i | 141.6* | 65.7* | . | 3.7 | 15.8 | 70.7* | 132*
CCOC(=O)c1c(-c2ccc(C)cc2)csc1NC(=O)/C(C#N)=C/c1ccc(O)c(OC)c1 | 480.0 | 7.9 | -177.8 | 131.9* | 117.0* | ? | 0.6 | 20.6 | 80* | 222*
COc1cc(SC)ccc1C(=O)Nc1ccccc1 | 91.0 | 2.6 | 4.9 | 83.8* | -1.5 | i | 3.1 | 36.3 | 18.4* | 30.1*
SMILES | ABCB6 inh 2 | p97 ATPase inh | Rad51 HR inh | ABCG2 block | ABCB1 block | HSV replic up | ABCB1 single pt | ABCG2 confirm | IgMXP3 fluor | CCRF-Adr fluor
CCOC(=O)c1sc2cc([N+](=O)[O-])cc(SCCO)c2c1N | 347.0 | 5.7 | -14.6 | 81.8* | 2.5 | i | 0.9 | 21.1 | 1.41 | -0.69
COc1cccc(-c2ccc(NC(=O)C3CCCN(Cc4cnn(C(C)C)c4)C3)cc2)c1 (centres undefined) | 103.0 | . | . | . | . | . | . | . | . | .
CC(C)(C)OC(=O)N(Cc1ccccc1)Cc1ccccc1OCc1cccc(NC(=O)c2ccccc2)c1 | 102.0 | . | . | . | . | . | . | . | . | .
CN(C(=O)C1CCCCC1)C1CCS(=O)(=O)C1 (centres undefined) | 100.0 | . | . | . | . | . | . | . | . | .
CCOc1ccccc1NC(=O)C(OC(=O)c1ccc(N(C)C)cc1)c1ccccc1 (centres undefined) | 101.0 | 5.0 | 2.1 | 117.4* | 5.4 | i | 37.7 | 63.1* | 2.16 | 21.3
O=C(NCC1OCCc2ccccc21)c1ccc(NC(=O)c2ccc(Cl)cc2Cl)cc1 (centres undefined) | 94.0 | 5.4 | 3.9 | 111.0* | 94.6* | i | 6.5 | 42.8 | 1.71 | -1.29
CC(C)CCCCCCCCCCCCC(=O)NCC(=O)NC1C(O)C(O)C(Nc2ncnc3nc[nH]c23)OC1C(O)CO (centres undefined) | 96.0 | . | . | . | . | . | . | . | . | .
